Laboratory results: ChEMBL document CHEMBL4325900, “Antibacterial activity evaluation of synthetic novel pleuromutilin derivatives in vitro and in experimental infection mice” (2019)
Values after ≈ are worked out from the molar mass of the structure shown.

Legend:
[1] = test system: Staphylococcus aureus; test: Antibacterial activity against methicillin-sensitive Staphylococcus aureus after 24 hrs by NCCLS method; assay type: functional
How it was run: (§1)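 Broth microdilution in Mueller-Hinton broth. Stocks at 1280 µg/mL in aqueous 10-20% DMSO were diluted to 128 µg/mL, then serially 2-fold diluted giving final concentrations of 64 down to 0.125 µg/mL. Overnight MHB cultures were diluted to 10^6~10^7 CFU/mL, and 100 µL was added per well. Plates ran 24 h at 37°C. MIC was read from OD against an MHB blank, in triplicate.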

[2] = test system: Staphylococcus aureus; test: Antibacterial activity against methicillin-resistant Staphylococcus aureus after 24 hrs by NCCLS method; assay type: functional
How it was run: (§2)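 Broth microdilution in Mueller-Hinton broth. Stocks at 1280 µg/mL in aqueous 10-20% DMSO, diluted to 128 µg/mL, then 2-fold serially to final 64 down to 0.125 µg/mL. Overnight MHB cultures diluted to 10^6~10^7 CFU/mL and added 1:1 to compound. Incubated 24 h at 37°C. MIC read from OD against MHB blank. Three parallels per concentration.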

[3] = test system: Staphylococcus epidermidis; test: Antibacterial activity against methicillin-sensitive Staphylococcus epidermidis after 24 hrs by NCCLS method; assay type: functional; how it was run: as §2
[4] = test system: Staphylococcus epidermidis; test: Antibacterial activity against methicillin-resistant Staphylococcus epidermidis after 24 hrs by NCCLS method; assay type: functional; how it was run: as §2
[5] = test system: Enterococcus faecium; test: Antibacterial activity against Enterococcus faecium after 24 hrs by NCCLS method; assay type: functional; how it was run: as §1
[6] = test system: Enterococcus faecalis; test: Antibacterial activity against Enterococcus faecalis after 24 hrs by NCCLS method; assay type: functional; how it was run: as §1
[7] = test system: Escherichia coli; test: Antibacterial activity against Escherichia coli ATCC 11775 after 24 hrs by NCCLS method; assay type: functional; conditions: DSM 30083 = JCM 1649 = ATCC 11775, 24 h; how it was run: as §1
[8] = test system: Pasteurella multocida; test: Antibacterial activity against Pasteurella multocida after 24 hrs by NCCLS method; assay type: functional; how it was run: as §1
[9] = test system: Staphylococcus aureus; test: Bactericidal activity against exponential phase of methicillin-resistant Staphylococcus aureus after 1 to 4 hrs by time kill kinetics assay; assay type: functional, organism-based
How it was run: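 Exponential-phase S. aureus (4 h at 37°C, 120 rpm) diluted to ~2×10^7 CFU/mL in MHB and mixed 1:1 with MHB containing twice the desired compound concentration. Shaken at 37°C, 120 rpm. Samples at 1, 2, 3 and 4 h washed with PBS, diluted, spot-plated on MH agar, counted after ~18 h at 37°C as log10 CFU/mL. Triplicate, mean±s.d.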

[10] = test system: Staphylococcus aureus; test: Antibacterial activity against methicillin-resistant Staphylococcus aureus clinical isolates infected in ip dosed mouse assessed as reduction in bacterial infection administered 1 hr after infection and measured after 7 days; assay type: functional
How it was run: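 Kunming mice, half male and half female, 19-23 g, 10 per group. Infected i.p. with 0.5 mL clinical MRSA isolate suspension (~10^7 CFU/mL). Single i.p. dose 1 h post-infection, five dose levels between 7.0 and 50.0 mg/kg depending on compound. Vehicle was DMSO:Tween-80:water 1:1:8, or water for valnemulin. ED50 by Probit analysis from survival after 7 days; 95% confidence ranges.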

[11] = test system: Staphylococcus aureus; test: Antibacterial activity against methicillin-resistant Staphylococcus aureus infected in Kunming mouse assessed as mouse survival at 40 mg/kg, ig qd treated for 3 consecutive days and measured during compound treatment relative to control; assay type: functional; conditions: po
How it was run: (§3)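 Female Kunming mice, 22±2 g, made neutropenic with cyclophosphamide i.p., 150 mg/kg 4 days and 100 mg/kg 1 day before infection. Infected i.p. with 0.5 mL suspension of clinical MRSA isolate. Intragastric dosing at 20 or 40 mg/kg/d, starting 1 h post-infection, once daily for 3 consecutive days. Survival monitored.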

[12] = test system: Staphylococcus aureus; test: Antibacterial activity against methicillin-resistant Staphylococcus aureus infected in Kunming mouse assessed as mouse survival at 40 mg/kg, ig qd treated for 3 consecutive days and measured at day 5 relative to control; assay type: functional; conditions: po, 120 h; how it was run: as §3
[13] = test system: Staphylococcus aureus; test: Antibacterial activity against methicillin-resistant Staphylococcus aureus infected in Kunming mouse assessed as mouse survival at 40 mg/kg, ig qd treated for 3 consecutive days and measured at day 6 relative to control; assay type: functional; conditions: po, 144 h; how it was run: as §3
[14] = test system: Staphylococcus aureus; test: Antibacterial activity against methicillin-resistant Staphylococcus aureus infected in Kunming mouse assessed as mouse survival at 20 mg/kg, ig qd treated for 3 consecutive days and measured up to 10 days relative to control; assay type: functional; conditions: po, 240 h; how it was run: as §3

| SMILES | MIC [1] [µg/mL] | MIC [2] [µg/mL] | MIC [3] [µg/mL] | MIC [4] [µg/mL] | MIC [5] [µg/mL] | MIC [6] [µg/mL] | MIC [7] [µg/mL] | MIC [8] [µg/mL] | Activity [9] | ED50 [10] [mg/kg] | survival at 40 mg/kg [11] [%] | survival at 40 mg/kg [12] [%] | survival at 40 mg/kg [13] [%] | survival at 20 mg/kg [14] [%] |
| --- | --- | --- | --- | --- | --- | --- | --- | --- | --- | --- | --- | --- | --- | --- |
| C=C[C@]1(C)C[C@@H](OC(=O)CSc2nc(NC(=O)CN3CCN(c4ccccn4)CC3)c3cc[nH]c3n2)[C@]2(C)[C@H](C)CC[C@]3(CCC(=O)[C@H]32)[C@@H](C)[C@@H]1O | 1 (≈ 1.37 µM) | 0.5 (≈ 0.685 µM) | 0.5 (≈ 0.685 µM) | 0.5 (≈ 0.685 µM) | 0.25 (≈ 0.342 µM) | 64 (≈ 87.7 µM) | > 64 | > 64 |  |  |  |  |  |  |
| C=C[C@]1(C)C[C@@H](OC(=O)CSc2nc(NC(=O)CNC3CC3)c3cc[nH]c3n2)[C@]2(C)[C@H](C)CC[C@]3(CCC(=O)[C@H]32)[C@@H](C)[C@@H]1O | 0.125 (≈ 0.2 µM) | 0.25 (≈ 0.401 µM) | 0.125 (≈ 0.2 µM) | 0.25 (≈ 0.401 µM) | 0.25 (≈ 0.401 µM) | 64 (≈ 103 µM) | > 64 | 32 (≈ 51.3 µM) |  |  |  |  |  |  |
| C=C[C@]1(C)C[C@@H](OC(=O)CSc2nc(NC(=O)CN3CCOCC3)c3cc[nH]c3n2)[C@]2(C)[C@H](C)CC[C@]3(CCC(=O)[C@H]32)[C@@H](C)[C@@H]1O | 0.125 (≈ 0.191 µM) | 0.25 (≈ 0.382 µM) | 0.25 (≈ 0.382 µM) | 0.25 (≈ 0.382 µM) | 0.25 (≈ 0.382 µM) | 64 (≈ 97.9 µM) | 64 (≈ 97.9 µM) | 32 (≈ 48.9 µM) |  |  |  |  |  |  |
| C=C[C@]1(C)C[C@@H](OC(=O)CSc2nc(NC(=O)CN3CCC(N4CCCCC4)CC3)c3cc[nH]c3n2)[C@]2(C)[C@H](C)CC[C@]3(CCC(=O)[C@H]32)[C@@H](C)[C@@H]1O | 0.5 (≈ 0.68 µM) | 0.5 (≈ 0.68 µM) | 0.25 (≈ 0.34 µM) | 0.5 (≈ 0.68 µM) | 0.0625 (≈ 0.085 µM) | 64 (≈ 87.1 µM) | 64 (≈ 87.1 µM) | 64 (≈ 87.1 µM) |  |  |  |  |  |  |
| C=C[C@]1(C)C[C@@H](OC(=O)CSc2nc(NC(=O)CN3CCN(c4ccccc4)CC3)c3cc[nH]c3n2)[C@]2(C)[C@H](C)CC[C@]3(CCC(=O)[C@H]32)[C@@H](C)[C@@H]1O | 1 (≈ 1.37 µM) | 1 (≈ 1.37 µM) | 0.5 (≈ 0.686 µM) | 1 (≈ 1.37 µM) | 1 (≈ 1.37 µM) | 64 (≈ 87.8 µM) | > 64 | 64 (≈ 87.8 µM) |  |  |  |  |  |  |
| C=C[C@]1(C)C[C@@H](OC(=O)CSC(C)(C)CNC(=O)[C@H](N)C(C)C)[C@]2(C)[C@H](C)CC[C@]3(CCC(=O)[C@H]32)[C@@H](C)[C@@H]1O.Cl [VALNEMULIN HYDROCHLORIDE] | 0.25 | 0.25 | 0.125 | 0.25 | 0.125 | > 64 | 32 | 16 | Dose-dependent effect | 13.5 | > 90 | 70 | 80 | 30 |
| C=C[C@]1(C)C[C@@H](OC(=O)CSc2nc(NC(=O)CN3CCC(O)CC3)c3cc[nH]c3n2)[C@]2(C)[C@H](C)CC[C@]3(CCC(=O)[C@H]32)[C@@H](C)[C@@H]1O |  | 2 (≈ 2.99 µM) | 1 (≈ 1.5 µM) | 1 (≈ 1.5 µM) |  |  |  |  |  |  |  |  |  |  |
| C=C[C@]1(C)C[C@@H](OC(=O)CSc2nc(NC(=O)CN3CCNCC3)c3cc[nH]c3n2)[C@]2(C)[C@H](C)CC[C@]3(CCC(=O)[C@H]32)[C@@H](C)[C@@H]1O | 2 (≈ 3.06 µM) | 4 (≈ 6.13 µM) | 1 (≈ 1.53 µM) | 1 (≈ 1.53 µM) | 1 (≈ 1.53 µM) | 64 (≈ 98 µM) | > 64 | 32 (≈ 49 µM) |  |  |  |  |  |  |
| C=C[C@]1(C)C[C@@H](OC(=O)CSc2nc(NC(=O)CN3CCC(CO)CC3)c3cc[nH]c3n2)[C@]2(C)[C@H](C)CC[C@]3(CCC(=O)[C@H]32)[C@@H](C)[C@@H]1O | 0.25 (≈ 0.367 µM) | 0.25 (≈ 0.367 µM) | 0.125 (≈ 0.183 µM) | 0.125 (≈ 0.183 µM) | 0.25 (≈ 0.367 µM) | 64 (≈ 93.9 µM) | > 64 | 64 (≈ 93.9 µM) |  |  |  |  |  |  |
